Laboratory results from ChEMBL document CHEMBL2429762, “Structure-activity relationship study of indole-2-carboxamides identifies a potent allosteric modulator for the cannabinoid receptor 1 (CB1)” (J Med Chem, 2013).
Calls of active or inactive are those of the source. No cut-off for these calls is given here.

Experiments:
[1] = molecular target: Cannabinoid receptor 1 (Homo sapiens) (UniProt P21554); test: Allosteric modulation of CB1 receptor (unknown origin) expressed in HEK293 cell membranes assessed as stimulation of [3H]CP55,940 binding up to 32 uM after 60 mins by liquid scintillation counting analysis
Procedure, shortened: (§1)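 Nonspecific binding was taken with 1 μM unlabeled CP55,940. Samples were filtered on GF/C and counted by scintillation. Runs were in duplicate, ≥3 experiments. α and KB came from nonlinear regression to the allosteric ternary complex model, with [A] and KA fixed.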

[2] = molecular target: Cannabinoid receptor 1 (Homo sapiens) (UniProt P21554); test: Positive allosteric modulation of CB1 receptor (unknown origin) expressed in HEK293 cell membranes assessed as stimulation of [3H]CP55,940 binding after 60 mins by liquid scintillation counting analysis; procedure, shortened: as §1
[3] = molecular target: Cannabinoid receptor 1 (Homo sapiens) (UniProt P21554); test: Antagonist activity CB1 receptor (unknown origin) expressed in HEK293 cell membranes assessed as inhibition of CP55,940-induced [35S]GTPgammaS binding at 10 uM after 60 mins by liquid scintillation counting analysis relative to control; type: functional
Procedure, shortened: (§2)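 Wild-type CB1 HEK293 membranes (7.5 μg) were incubated 60 min at 30 °C in 50 mM Tris-HCl pH 7.4, 3 mM MgCl2, 0.2 mM EGTA, 100 mM NaCl, 0.1% BSA, 10 μM GDP and 0.1 nM [35S]GTPγS. CP55,940 was given at ≥9 concentrations (100 pM–100 μM), with or without modulator. Nonspecific binding was taken with 10 μM GTPγS. Samples were filtered and counted by scintillation. Runs were in duplicate, ≥3 experiments.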

[4] = molecular target: Cannabinoid receptor 1 (Homo sapiens) (UniProt P21554); test: Antagonist activity CB1 receptor (unknown origin) expressed in HEK293 cell membranes assessed as inhibition of CP55,940-induced [35S]GTPgammaS binding at 3.2 uM after 60 mins by liquid scintillation counting analysis relative to control; type: functional; procedure, shortened: as §2
[5] = molecular target: Cannabinoid receptor 1 (Homo sapiens) (UniProt P21554); test: Antagonist activity CB1 receptor (unknown origin) expressed in HEK293 cell membranes assessed as inhibition of CP55,940-induced [35S]GTPgammaS binding after 60 mins by liquid scintillation counting analysis; type: functional; procedure, shortened: as §2
[6] = molecular target: Cannabinoid receptor 1 (Homo sapiens) (UniProt P21554); test: Antagonist activity CB1 receptor (unknown origin) expressed in HEK293 cell membranes assessed as inhibition of [35S]GTPgammaS binding at 10 uM after 60 mins by liquid scintillation counting analysis; type: functional
Procedure, shortened: (§3)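 Basal [35S]GTPγS binding was measured with no orthosteric agonist on wild-type CB1 HEK293 membranes (7.5 μg), 60 min at 30 °C. Buffer was Tris pH 7.4 with MgCl2, EGTA, NaCl and BSA, plus 5 μM GDP and 0.1 nM [35S]GTPγS, and modulator added. Nonspecific binding was taken with 10 μM GTPγS. Mock-transfected membranes gave the non-CB1 binding. Samples were filtered and counted by scintillation. Runs were in duplicate, ≥3 experiments; one-way ANOVA with Bonferroni test was applied.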

[7] = molecular target: Cannabinoid receptor 1 (Homo sapiens) (UniProt P21554); test: Antagonist activity CB1 receptor (unknown origin) expressed in HEK293 cell membranes assessed as inhibition of [35S]GTPgammaS binding after 60 mins by liquid scintillation counting analysis; type: functional; procedure, shortened: as §3
[8] = molecular target: Cannabinoid receptor 1 (Homo sapiens) (UniProt P21554); test: Antagonist activity CB1 receptor (unknown origin) expressed in HEK293 cell membranes assessed as inhibition of CP55,940-induced [35S]GTPgammaS binding at 1 uM after 60 mins by liquid scintillation counting analysis relative to control; type: functional; procedure, shortened: as §2
[9] = molecular target: Cannabinoid receptor 1 (Homo sapiens) (UniProt P21554); test: Antagonist activity CB1 receptor (unknown origin) expressed in HEK293 cell membranes assessed as inhibition of CP55,940-induced [35S]GTPgammaS binding at 0.1 uM after 60 mins by liquid scintillation counting analysis (reference value: […] +/- […] fmol/mg); type: functional

Sequence of Cannabinoid receptor 1 (Homo sapiens) (P21554 whole entry): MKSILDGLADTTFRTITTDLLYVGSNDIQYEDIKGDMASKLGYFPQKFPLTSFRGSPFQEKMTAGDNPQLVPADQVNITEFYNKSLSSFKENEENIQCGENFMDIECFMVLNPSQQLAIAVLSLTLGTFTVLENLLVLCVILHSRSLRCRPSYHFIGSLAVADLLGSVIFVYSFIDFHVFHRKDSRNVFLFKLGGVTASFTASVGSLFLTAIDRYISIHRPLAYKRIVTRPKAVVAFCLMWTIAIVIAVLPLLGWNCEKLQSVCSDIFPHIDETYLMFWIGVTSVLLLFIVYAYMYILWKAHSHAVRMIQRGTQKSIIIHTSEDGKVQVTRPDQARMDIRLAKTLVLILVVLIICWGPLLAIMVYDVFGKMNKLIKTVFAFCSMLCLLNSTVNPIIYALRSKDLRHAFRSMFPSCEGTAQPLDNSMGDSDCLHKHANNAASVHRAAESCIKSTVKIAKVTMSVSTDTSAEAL

CCCCCc1c(C(=O)NCc2ccc(N3CCCCC3)cc2)[nH]c2ccc(Cl)cc12
Activity [1]: inactive

CCc1c(C(=O)NCCc2ccc(N(C)C)cc2)oc2ccc(Cl)cc12
Kb [2]: 627 nM

CCCCCc1c(C(=O)NCCc2ccc(Oc3ccccc3)cc2)[nH]c2ccc(Cl)cc12
Kb [2]: 2340 nM

CCc1c(C(=O)NCCc2ccc(N3CCCCC3)cc2)oc2ccc(Cl)cc12
Kb [2]: 2590 nM | inhibition [3]: Active | Emax [4]: 59.5 fmol/mg | inhibition [5]: Dose-dependent effect

O=C(NCCc1ccc(N2CCCCC2)cc1)c1cc2cc(Cl)ccc2o1
Activity [1]: inactive

CCCCCCCCCc1c(C(=O)NCCc2ccc(N3CCCCC3)cc2)[nH]c2ccc(Cl)cc12
Kb [2]: 260 nM | inhibition [3]: Active | Emax [4]: 61.4 fmol/mg | inhibition [5]: Dose-dependent effect

CCc1c(C(=O)NCCc2ccc(N3CCCCC3)cc2)[nH]c2ccc(Cl)cc12
Kb [2]: 217 nM

CCCCCc1c(C(=O)NCCc2ccc(N3CCOCC3)cc2)[nH]c2ccc(Cl)cc12
Kb [2]: 508 nM | inhibition [3]: Active | Emax [4]: 58.2 fmol/mg | inhibition [5]: Dose-dependent effect

CCCCCc1c(C(=O)NCCc2ccc(N(C)C)cc2)[nH]c2ccc(Cl)cc12
Kb [2]: 167 nM | inhibition [6]: Active | inhibition [7]: Dose-dependent effect | Emax [8]: 36 fmol/mg | Emax [9]: 53.4 fmol/mg | inhibition [5]: Dose-dependent effect

O=C(NCCc1ccc(N2CCCCC2)cc1)c1[nH]c2ccc(Cl)cc2c1CC1CCCCC1
Kb [2]: 2410 nM

CCCCCCCc1c(C(=O)NCCc2ccc(N3CCCCC3)cc2)[nH]c2ccc(Cl)cc12
Kb [2]: 651 nM

O=C(NCCc1ccc(N2CCCCC2)cc1)c1[nH]c2ccc(Cl)cc2c1-c1ccccc1
Activity [1]: inactive

CCc1c(C(=O)NCCc2ccc(N(C)C)cc2)[nH]c2ccc(Cl)cc12
Kb [2]: 207 nM

O=C(NCCc1ccc(N2CCCCC2)cc1)c1[nH]c2ccc(Cl)cc2c1Cc1ccccc1
Kb [2]: 1070 nM

CCCCCc1c(C(=O)NC(CO)Cc2ccc(N(C)C)cc2)[nH]c2ccc(Cl)cc12 (stereo not given)
Kb [2]: 1020 nM

CN(C)c1ccc(CCNC(=O)c2cc3cc(Cl)ccc3o2)cc1
Activity [1]: inactive
